Shown are actives, neighbours in structure and some others; about 0.77% of the full set was active somewhere.
bIAP act = increases bovine intestinal alkaline phosphatase activity; 200,000 tested, 0.17% active; purified bovine IAP, CDP-star luminescence, 30 min; stronger effect = higher value; fold of DMSO-control signal, blank-subtracted; activation factor at 20 µM;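 active = activation factor of 2 or more at 20 µM, a signal rise over negative controls twice the positive control's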
mIAP inh = mouse IAP inhibition; purified mouse IAP, CDP-Star luminescence, 30 min; inhibition, % at 10 µM; 330,000 tested, 0.2% active; AID 2806;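 active = inhibition of at least 40% at 10 µM in the primary screen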;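 also: plate controls were DMSO with enzyme for no effect and no enzyme wells for full effect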
bIAP inh = intestinal alkaline phosphatase (bovine) inhibition | purified bovine IAP, CDP-star luminescence, 30 min | inhibition, % at 20 µM | 190,000 tested, under 10 active;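 active = over 50% inhibition of intestinal alkaline phosphatase at 20 µM in the single-dose screen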
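Assay system: bovine IAP enzyme; medium: DEA buffer 100 mM, pH 9.8, with MgCl2 1.0 mM, ZnCl2 0.02 mM; doses: 20 µM single dose; incubation: enzyme reaction for 30 min at room temperature; detection: CDP-star luminescence signal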
mIAP act = mouse IAP activation. muIAP, CDP-Star luminescence, 30 min; stronger effect = higher value; 1 = vehicle-only enzyme signal, 0 = enzyme-free wells. activation factor at 10 µM. 330,000 tested, 0.24% active. AID 2805;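 active = activation factor of at least 2 at 20 µM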
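also added = chemiluminescent substrate CDP-Star | test system = mouse IAP enzyme | signal = chemiluminescence readout | compound = DMSO-dissolved test compounds | incubation = 30 min at room temperature | benchmarks = DMSO wells, no-enzyme wells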
hIAP inh = human IAP inhibition; P09923; purified IAP, CDP-Star luminescence, 30 min; inhibition, % at 10 µM; 330,000 tested, 0.12% active; AID 2544;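 active = inhibition reaching a set limit with compound at 10 µM in the primary screen, cut at about 35% in these data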;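 also: plate controls were DMSO wells with enzyme for no effect and no-enzyme buffer wells for full effect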
hIAP activ = increases human intestinal alkaline phosphatase activity | P09923 | activation factor at 10 µM | 330,000 tested, 0.16% active | purified human IAP, CDP-Star luminescence, 30 min; stronger effect = higher value; 1 = vehicle-only enzyme, 0 = enzyme-free background;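 active = activation factor of the enzyme at least 2-fold when tested at 20 µM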
mIAP inh conf = mouse IAP inhibition confirmation. inhibition, % at 10 µM. AID 434971. 11,000 tested, 4.7% active. purified mouse IAP, CDP-Star luminescence, 30 min. shares compounds with mIAP inh;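 active = inhibition of at least 40% at 10 µM in either of the two replicates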;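 also: plate controls were DMSO wells with enzyme for no effect and buffer wells lacking enzyme for full effect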
Active calls of the source: *.

How did COc1ccc(C(=O)N(C)CC2CCN(CCc3cccc(C(F)(F)F)c3)CC2)cc1C do in these assays?
mIAP inh: 8.3; mIAP act: 0.917; hIAP inh: -5.6; hIAP activ: 1.06

Results for CCn1cc(CN2CCC(C(=O)Nc3cccc(-c4cccc(OC)c4)c3)CC2)cn1 ?
mIAP inh: -1.1; mIAP act: 1.01; hIAP inh: -12.6; hIAP activ: 1.13

What do the screens show for `CC(=C\c1ccco1)/C=C1/SC(=S)N(CC(=O)O)C1=O`?
mIAP inh: 50.9*; mIAP act: 0.491; hIAP inh: 8.8; hIAP activ: 0.912; mIAP inh conf: 50.1*

How did N#C/C(=C\c1ccc(O)c(O)c1)C(=O)N1CCCC1 do in these assays?
bIAP act: 0.8; mIAP inh: 19.2; bIAP inh: 23.4; mIAP act: 0.808; hIAP inh: 20.4; hIAP activ: 0.796

How did Cc1onc(-c2ccccc2)c1CNC(=O)Nc1ccc(C(F)(F)F)cc1 do in these assays?
mIAP inh: -306.3; mIAP act: 4.06*; hIAP inh: -23.0; hIAP activ: 1.23; mIAP inh conf: -99.1

What do the screens show for `Cc1csc(NC(=O)CSc2sc3c(O)cc(=O)[nH]c3c2C#N)n1`?
mIAP inh: 46.9*; mIAP act: 0.531; hIAP inh: 16.2; hIAP activ: 0.838; mIAP inh conf: 68.4*

Results for C#CCOCCOCCOCCNc1nc(N2CCN(C(=O)CCCCCCCCCCNC(=O)[C@H](CCC(=O)O)n3cc(CCCCCN)nn3)CC2)nc(N2CCN(C(=O)CCCCCCCCCCNC(=O)[C@@H]([C@H](C)O)n3cc(C)nn3)CC2)n1 ?
mIAP inh: -3.2; mIAP act: 1.03; hIAP inh: -2.9; hIAP activ: 1.03

How did O=C(O)CC(C(=O)O)N1C(=O)/C(=C/C=C/c2ccco2)SC1=S (centres undefined) do in these assays?
mIAP inh: 74.1*; mIAP act: 0.259; hIAP inh: -2.4; hIAP activ: 1.02; mIAP inh conf: 79.9*

What do the screens show for `O=C1C=C(O)c2c(O)cc(O)c(O)c2C1=O`?
mIAP inh: 69.0*; mIAP act: 0.31; hIAP inh: 17.1; hIAP activ: 0.829; mIAP inh conf: 55.4*

How did CC(C(=O)N(C)C1CCS(=O)(=O)C1)N1C(=O)/C(=C/c2ccco2)SC1=S (centres undefined) do in these assays?
mIAP inh: 40.2*; mIAP act: 0.598; hIAP inh: -7.2; hIAP activ: 1.07; mIAP inh conf: 49.7*

How did Cc1cc(/C=C2\SC(=S)NC2=O)c(C)n1-c1ccccc1 do in these assays?
mIAP inh: 43.4*; mIAP act: 0.566; hIAP inh: 13.5; hIAP activ: 0.865; mIAP inh conf: 48.3*

How did O=C(Nc1c(C(=O)N2CCOCC2)cnn1-c1ccccc1)c1ccc(F)cc1 do in these assays?
mIAP inh: -0.8; mIAP act: 1.01; hIAP inh: -13.1; hIAP activ: 1.13

What do the screens show for `CCOC(=O)CN1NC2(CCCCCCC2)NC1=S`?
mIAP inh: 9.8; mIAP act: 0.902; hIAP inh: 10.6; hIAP activ: 0.894

How did O=C(Nc1ccc(Cl)cc1)N[C@@H]1c2c(ccc3ccccc23)OC[C@@H]1CO do in these assays?
bIAP act: 1.1; mIAP inh: inactive; bIAP inh: -11.4; mIAP act: 13.2*; hIAP inh: -10.6; hIAP activ: 1.11; mIAP inh conf: -385.4

How did O=C(NCc1nc2ccccc2[nH]1)C1=C[C@@H](c2ccc3c(c2)OCO3)C[C@@H](OCc2ccc(CO)cc2)O1 do in these assays?
mIAP inh: -8.3; mIAP act: 1.08; hIAP inh: -20.3; hIAP activ: 1.2

How did CCOC(=O)NNc1ccc2nonc2c1[N+](=O)[O-] do in these assays?
mIAP inh: 43.4*; mIAP act: 0.566; hIAP inh: 8.1; hIAP activ: 0.919; mIAP inh conf: 43.6*

Results for O=C(Nc1ccccc1C(=O)O)C1=NN=CC1 ?
mIAP inh: 2.5; mIAP act: 0.975; hIAP inh: 1.1; hIAP activ: 0.989

Bioassay records as filed in PubChem.
